From paper PMC4112157 (Bioorganic & medicinal chemistry, 2014)
“Also recorded” adds a separate entry of the source. Like-named read-outs stand apart in the source and are kept apart here.

Tests used:
s15-LOX-1 = molecular target: T1, s15-LOX-1 (Glycine max, UniProt P08170); test: Lipoxygenase UV-Vis-based IC50 assay, s15-LOX-1; assay type: biochemical, soybean
T1 sequence (P08170 1-839): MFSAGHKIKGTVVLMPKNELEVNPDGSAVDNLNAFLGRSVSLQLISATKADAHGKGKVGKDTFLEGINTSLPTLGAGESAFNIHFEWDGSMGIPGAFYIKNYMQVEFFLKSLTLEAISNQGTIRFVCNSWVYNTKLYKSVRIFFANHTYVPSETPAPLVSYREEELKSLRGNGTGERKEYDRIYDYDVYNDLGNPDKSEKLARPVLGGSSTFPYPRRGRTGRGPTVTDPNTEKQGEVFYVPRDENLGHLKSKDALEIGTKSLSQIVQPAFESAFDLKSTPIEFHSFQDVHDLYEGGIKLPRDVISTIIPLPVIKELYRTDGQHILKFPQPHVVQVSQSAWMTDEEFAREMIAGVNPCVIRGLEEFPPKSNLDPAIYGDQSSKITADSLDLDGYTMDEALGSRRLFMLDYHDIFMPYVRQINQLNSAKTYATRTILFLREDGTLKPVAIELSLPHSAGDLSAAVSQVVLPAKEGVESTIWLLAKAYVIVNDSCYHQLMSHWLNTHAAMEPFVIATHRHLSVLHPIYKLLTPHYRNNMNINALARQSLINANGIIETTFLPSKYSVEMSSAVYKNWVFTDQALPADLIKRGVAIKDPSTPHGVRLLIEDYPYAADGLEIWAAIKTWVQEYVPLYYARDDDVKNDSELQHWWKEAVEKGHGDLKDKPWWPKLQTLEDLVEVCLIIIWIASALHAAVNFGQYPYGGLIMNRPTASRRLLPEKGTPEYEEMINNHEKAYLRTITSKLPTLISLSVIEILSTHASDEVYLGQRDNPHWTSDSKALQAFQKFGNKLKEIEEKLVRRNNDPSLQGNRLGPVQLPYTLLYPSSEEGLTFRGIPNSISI

h12-LOX [1] = molecular target: T2, h12-LOX (Homo sapiens, UniProt P18054); test: Oxo-lipid substrate activity, h12-LOX; assay type: biochemical
T2 sequence (P18054 1-663): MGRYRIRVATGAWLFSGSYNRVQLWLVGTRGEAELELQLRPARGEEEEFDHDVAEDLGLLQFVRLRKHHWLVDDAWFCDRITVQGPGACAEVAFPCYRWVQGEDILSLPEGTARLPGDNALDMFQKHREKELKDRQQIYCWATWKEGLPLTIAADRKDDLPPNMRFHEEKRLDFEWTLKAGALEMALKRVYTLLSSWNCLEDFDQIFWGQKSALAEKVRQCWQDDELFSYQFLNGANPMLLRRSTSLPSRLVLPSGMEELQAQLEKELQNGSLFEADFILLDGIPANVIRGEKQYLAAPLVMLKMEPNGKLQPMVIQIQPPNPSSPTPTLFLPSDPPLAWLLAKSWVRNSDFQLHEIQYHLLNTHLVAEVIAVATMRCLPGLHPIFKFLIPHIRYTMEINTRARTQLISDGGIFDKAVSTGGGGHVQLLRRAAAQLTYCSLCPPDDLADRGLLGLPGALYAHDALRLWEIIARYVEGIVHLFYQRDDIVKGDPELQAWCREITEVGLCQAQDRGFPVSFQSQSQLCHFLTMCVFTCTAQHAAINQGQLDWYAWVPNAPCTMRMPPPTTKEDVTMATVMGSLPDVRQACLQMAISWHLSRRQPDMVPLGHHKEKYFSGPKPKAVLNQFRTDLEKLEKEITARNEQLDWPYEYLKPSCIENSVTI

h5-LOX = molecular target: T3, h5-LOX (Homo sapiens, UniProt P09917); test: Oxo-lipid substrate activity, h5-LOX; assay type: biochemical; details: IC50 assay conditions, 10 μM oxo-lipid, UV-Vis 234/280 nm, LC-MS
T3 sequence (P09917 1-674): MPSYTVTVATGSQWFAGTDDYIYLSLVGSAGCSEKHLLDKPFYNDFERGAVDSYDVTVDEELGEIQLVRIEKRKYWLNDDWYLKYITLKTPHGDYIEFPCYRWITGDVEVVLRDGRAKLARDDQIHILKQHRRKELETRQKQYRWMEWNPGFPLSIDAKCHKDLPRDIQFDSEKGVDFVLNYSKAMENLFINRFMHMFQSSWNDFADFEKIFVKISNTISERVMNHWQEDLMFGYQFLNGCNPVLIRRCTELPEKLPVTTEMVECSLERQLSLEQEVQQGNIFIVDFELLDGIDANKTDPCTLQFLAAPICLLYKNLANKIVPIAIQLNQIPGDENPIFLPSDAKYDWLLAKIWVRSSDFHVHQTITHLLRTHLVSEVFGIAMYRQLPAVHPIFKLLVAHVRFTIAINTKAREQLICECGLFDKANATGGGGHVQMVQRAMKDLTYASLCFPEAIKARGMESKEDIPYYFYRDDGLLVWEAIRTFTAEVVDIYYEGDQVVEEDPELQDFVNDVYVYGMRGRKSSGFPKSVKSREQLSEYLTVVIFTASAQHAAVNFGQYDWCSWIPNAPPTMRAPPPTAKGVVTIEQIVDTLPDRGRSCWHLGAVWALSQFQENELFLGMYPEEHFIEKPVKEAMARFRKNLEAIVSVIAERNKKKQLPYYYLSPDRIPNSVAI

h15-LOX-1 [2] = molecular target: T4, h15-LOX-1 (Homo sapiens, UniProt P16050); test: Oxo-lipid substrate activity, h15-LOX-1; assay type: biochemical
T4 sequence (P16050 1-662): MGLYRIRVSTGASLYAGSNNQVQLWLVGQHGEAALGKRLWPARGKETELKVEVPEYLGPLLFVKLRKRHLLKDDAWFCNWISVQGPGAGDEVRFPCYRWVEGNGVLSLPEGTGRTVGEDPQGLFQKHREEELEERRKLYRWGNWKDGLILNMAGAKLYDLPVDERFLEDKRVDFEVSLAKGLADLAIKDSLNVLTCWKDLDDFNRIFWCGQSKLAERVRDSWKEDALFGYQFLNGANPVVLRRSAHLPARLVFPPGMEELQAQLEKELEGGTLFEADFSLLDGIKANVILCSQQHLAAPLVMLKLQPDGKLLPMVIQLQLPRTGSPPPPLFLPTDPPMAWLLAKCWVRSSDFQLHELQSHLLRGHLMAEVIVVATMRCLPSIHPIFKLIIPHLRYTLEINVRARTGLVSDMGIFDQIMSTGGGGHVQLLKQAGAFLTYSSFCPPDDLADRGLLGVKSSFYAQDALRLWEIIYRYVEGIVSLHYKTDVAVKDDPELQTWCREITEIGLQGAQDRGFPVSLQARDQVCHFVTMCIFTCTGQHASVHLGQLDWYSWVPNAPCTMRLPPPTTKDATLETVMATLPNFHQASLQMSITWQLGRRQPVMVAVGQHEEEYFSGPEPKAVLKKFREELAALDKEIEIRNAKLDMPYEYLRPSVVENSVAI

cytosolic calcium levels = details: cited from earlier work
h15-LOX-1 [3] = molecular target: T4, h15-LOX-1; test: Incubation activity assay; assay type: biochemical; details: time incubation experiments
LOX isozymes = test: Lipoxygenase UV-Vis-based IC50 assay, summary over LOX isozymes; assay type: biochemical
h12-LOX [4] = molecular target: T2, h12-LOX; test: Steady-state inhibition kinetics, h12-LOX; assay type: biochemical; details: for Ki: 0.4–10 μM AA, 25 mM HEPES pH 8.0, 0.01% Triton X-100, Dixon plot and replot
Method in brief: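 Enzyme added to start the reaction in a stirred cuvette containing 0.4–10 μM arachidonic acid, 25 mM HEPES (pH 8.0) and 0.01% Triton X-100. 12-HpETE formation followed at 234 nm (ε = 25,000 M−1cm−1) across substrate and inhibitor concentrations, with Dixon series at 0.6, 1, 3 and 9 μM AA. Dixon plot and slope-vs-[inhibitor] replot give Kic (dissociation from enzyme) and Kiu (from enzyme–substrate complex).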

[5] = IC50 assay conditions, 10 μM oxo-lipid, UV-Vis 234/280 nm, LC-MS
[6] = IC50 assay conditions, 10 μM oxo-lipid, UV-Vis 234/280 nm
[7] = incubation conditions, 10 μM, on ice 15 minutes, HPLC and LC-MS

IC50 (s15-LOX-1) | mode of inhibition (time dependence) (h15-LOX-1 [3]) | Ki (h12-LOX [4]; Kic) | Ki (h12-LOX [4]; Kiu) | IC50 (LOX isozymes; read-out: IC50 against the other LOX isozymes, LOX isozymes other than h12-LOX) | substrate activity (h12-LOX [1]; [7]) | substrate activity (h15-LOX-1 [2]; [7]) | SMILES | substrate activity (h12-LOX [1]; [5]) | substrate activity (h5-LOX) | substrate activity (h15-LOX-1 [2]; [6]) | concentration with calcium effects (as low as) (cytosolic calcium levels) | concentration with effects on cytosolic calcium levels (cytosolic calcium levels) | IC50 (LOX isozymes; read-out: IC50 for all LOXs, all LOXs studied) | mode of inhibition (steady state) (h12-LOX [4]; steady state inhibition kinetics)
> 100 µM |  |  |  |  |  |  | CCCCC/C=C\C/C=C\C/C=C\C=C\C(=O)CCCC(=O)O [5-oxo-ETE, 5-oxo-6,8,11,14-(E,Z,Z,Z)-eicosatetraenoic acid] | no change of absorbance at 234 nm or 280 nm | no change of absorbance at 234 nm or 280 nm | no change of absorbance at 234 nm or 280 nm |  |  |  | 
> 100 µM | irreversible inhibition |  |  |  |  |  | CCCCC/C=C\CC(=O)/C=C/C=C\C/C=C\CCCC(=O)O [12-oxo-ETE, 12-oxo-5,8,10,14-(Z,Z,E,Z)-eicosatetraenoic acid] |  | no change of absorbance at 234 nm or 280 nm | no change of absorbance at 234 nm or 280 nm | 10 nM | 10 µM |  | 
 |  | 0.087 ± 0.008 µM | 2.1 ± 0.8 µM | > 25 µM | not a substrate | not a substrate | CCCCCC(=O)/C=C/C=C\C/C=C\C/C=C\CCCC(=O)O [15-oxo-ETE, 15-oxo-5,8,11,13-(Z,Z,Z,E)-eicosatetraenoic acid] | not a substrate | multiple oxidation products were formed |  |  |  |  | mixed inhibitor; also recorded: mixed inhibition

SMILES | IC50 (s15-LOX-1) | mode of inhibition (time dependence) (h15-LOX-1 [3]) | Ki (h12-LOX [4]; Kic) | Ki (h12-LOX [4]; Kiu) | IC50 (LOX isozymes; read-out: IC50 against the other LOX isozymes, LOX isozymes other than h12-LOX) | substrate activity (h12-LOX [1]; [7]) | substrate activity (h15-LOX-1 [2]; [7]) | substrate activity (h12-LOX [1]; [5]) | substrate activity (h5-LOX) | substrate activity (h15-LOX-1 [2]; [6]) | concentration with calcium effects (as low as) (cytosolic calcium levels) | concentration with effects on cytosolic calcium levels (cytosolic calcium levels) | IC50 (LOX isozymes; read-out: IC50 for all LOXs, all LOXs studied) | mode of inhibition (steady state) (h12-LOX [4]; steady state inhibition kinetics)
CCCCCC(=O)/C=C/C=C\CCCCCCCC(=O)O [13-oxo-ODE, 13-oxo-9,11-(Z,E)-octadecadienoic acid] | > 100 µM |  |  |  |  |  |  |  |  |  |  |  | > 100 µM | 
